Assay [1] addresses T1, Protein disulfide-isomerase (Homo sapiens, UniProt P07237). Briefly: Inhibition of recombinant human N-terminal His-tagged PDI expressed in Escherichia coli BL21 (DE3) pLysS assessed as reduction in enzyme-mediated bovine insulin aggregation.
Target sequence in this assay (P07237 whole entry): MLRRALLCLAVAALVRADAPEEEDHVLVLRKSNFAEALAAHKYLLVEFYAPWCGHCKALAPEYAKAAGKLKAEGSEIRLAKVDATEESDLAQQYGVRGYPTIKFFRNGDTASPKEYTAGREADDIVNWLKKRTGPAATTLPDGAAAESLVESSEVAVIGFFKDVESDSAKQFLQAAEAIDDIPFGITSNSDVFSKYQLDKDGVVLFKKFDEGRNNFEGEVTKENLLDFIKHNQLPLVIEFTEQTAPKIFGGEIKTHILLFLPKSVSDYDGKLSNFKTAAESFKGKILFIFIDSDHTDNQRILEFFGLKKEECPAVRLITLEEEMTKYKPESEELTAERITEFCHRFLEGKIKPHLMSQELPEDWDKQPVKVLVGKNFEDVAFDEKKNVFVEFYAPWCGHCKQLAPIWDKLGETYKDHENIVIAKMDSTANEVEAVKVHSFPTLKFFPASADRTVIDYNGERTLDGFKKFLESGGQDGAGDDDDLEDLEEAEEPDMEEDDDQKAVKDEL
The subject of assay [2] is U-87 MG. Kind of assay: Inhibition of colony formation in human U87MG cells assessed as combination index at 1 to 30 uM measured after 24 hrs in presence of arsenic trioxide by crystal violet staining based assay. Type of assay: functional, U-87MG ATCC.
For assay [3], the system named is U-87 MG. Briefly: Cytotoxicity against human U87MG cells assessed as inhibition of cell growth measured after 72 hrs by MTT assay. Type of assay: functional, cell-based, U-87MG ATCC. Conditions: Homo sapiens, U-87 MG, 72 h; read-out: IC50. In outline:
(§1)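 A172 and NU04 cells were seeded at 4000 cells/well and U87MG at 5000 cells/well, incubated overnight at 37 °C, 5% CO2, then exposed to compound or vehicle for 72 h. MTT (3 mg/mL) was added for 4 h, formazan was dissolved in DMSO, and absorbance was read at 570 nm. IC50 came from nonlinear regression; mean ± SD of at least three experiments.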
For orientation: Tetrazolium dyes change colour on reduction, which living cells bring about.

Assay [4] has as its system A 172. Briefly: Cytotoxicity against human A172 cells assessed as inhibition of cell growth measured after 72 hrs by MTT assay. Type of assay: functional, cell-based. The note with it: Homo sapiens, A 172, 72 h; read-out: IC50. In outline: as §1
A short description of assay [5]: Cytotoxicity against human NU04 cells assessed as inhibition of cell growth measured after 72 hrs by MTT assay. Type of assay: functional, cell-based. The note with it: Homo sapiens, 72 h; read-out: IC50. An outline of the steps:
as §1

For assay [6], the system named is U-87 MG. Kind of assay: Inhibition of colony formation in human U87MG cells […] by crystal violet staining based assay. Type of assay: functional, cell-based. The note with it: U-87MG ATCC. In outline:
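Clonogenicity: U87MG cells seeded at 200 cells/well, left overnight, treated 24 h, then medium replaced and cells grown ten days. Stained 30 min with crystal violet, washed, imaged; normalized well intensity from three independent experiments.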

In assay [7] the test system is HFF-1. Briefly: Cytotoxicity against HFF1 cells assessed as inhibition of cell growth measured after 72 hrs by MTT assay. Type of assay: cell-based. The note with it: Homo sapiens, HFF-1, 72 h. In outline: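 Cells grown as monolayers at 37 °C, 5% CO2, seeded and left overnight, then exposed to drug or vehicle for 72 h. MTT (20 μL of 3 mg/mL) added for 4 h, supernatant removed, formazan dissolved in DMSO, absorbance read at 570 nm. IC50 from nonlinear regression of log concentration–response curves; at least three independent experiments.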

Assay [8] can be described thus: Therapeutic ratio of IC50 for HFF1 cells to IC50 for human NU04 cells. An outline of the steps:
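Ratio of two growth-inhibition IC50s, HFF-1 normal human fibroblasts over NU04 glioma cells. Cells were grown as monolayers at 37 °C in 5% CO2, with NU04 seeded at 4000 cells/well. After overnight attachment, cells were exposed to compound or vehicle for 72 h. MTT (3 mg/mL) was added for 4 h, and formazan dissolved in DMSO was read at 570 nm. IC50s came from nonlinear regression of log concentration-response curves, with at least three independent experiments.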

The target of assay [9] is T1, Protein disulfide-isomerase. Kind of assay: Binding affinity to recombinant human N-terminal His-tagged PDI expressed in Escherichia coli BL21 (DE3) pLysS assessed as change in melting temperature at 100 uM by ROX dye based thermal shift assay. In outline:
(§2)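 Purified wild-type, C53S/C397S or H256A PDI at 0.5 mg/mL in 50 mM Tris, pH 7.0, with or without 100 μM compound, was mixed with ROX dye in a 20 µL well. DMSO (5% in buffer) was the control. Samples were heated 25–99 °C at 1 °C/min, and the Boltzmann melting temperature shift versus DMSO was reported. Mean ± SD of three experiments.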
Target sequence in this assay (P07237 18-508 limits assumed): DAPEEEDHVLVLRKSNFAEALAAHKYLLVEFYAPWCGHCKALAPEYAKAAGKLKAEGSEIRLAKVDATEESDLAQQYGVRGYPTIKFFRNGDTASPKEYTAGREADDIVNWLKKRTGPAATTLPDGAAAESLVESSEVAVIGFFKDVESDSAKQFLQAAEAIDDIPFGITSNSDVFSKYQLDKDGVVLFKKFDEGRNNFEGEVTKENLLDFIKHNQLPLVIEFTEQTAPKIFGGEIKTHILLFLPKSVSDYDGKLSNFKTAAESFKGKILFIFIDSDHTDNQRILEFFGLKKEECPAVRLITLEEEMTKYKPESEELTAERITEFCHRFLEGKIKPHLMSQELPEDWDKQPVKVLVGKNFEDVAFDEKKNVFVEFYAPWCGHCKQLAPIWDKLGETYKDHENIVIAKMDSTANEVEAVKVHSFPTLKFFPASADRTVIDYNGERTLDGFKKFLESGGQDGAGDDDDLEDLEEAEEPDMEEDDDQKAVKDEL

Assay [10] deals with Eukaryotic translation initiation factor 2 subunit 1 (Homo sapiens) (UniProt P05198). Briefly: Induction of EIF2alpha phosphorylation in human U87MG cells at 20 uM measured after 2 hrs by Western blot analysis. Type of assay: cell-based. An outline of the steps:
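eIF2α phosphorylation in U87MG cells after 2 h with 1 µM PACMA31 or 20 µM analogues; tunicamycin 10 µg/mL as comparator. Lysates (Tris/NaCl/Triton/SDS, sonicated) quantified by BCA; 30 µg protein separated on 10% gels, blotted to PVDF, probed for phospho-eIF2α, detected by fluorescence.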
On the technique in general: In western blotting, separated proteins are transferred to a membrane and probed.

In assay [11] the test system is U-87 MG. Kind of assay: Induction of endoplasmic reticulum stress in human U87MG cells assessed as increase in GRP78 expression at 20 uM measured after 24 hrs by Western blot analysis. Type of assay: functional, cell-based. Conditions: U-87MG ATCC. An outline of the steps:
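ER-stress immunoblot: 0.5 x 10^6 U87MG cells/well treated for 24 h with 20 µM analogues, 1 µM PACMA31 or DMSO; tunicamycin 10 µg/mL for 2 or 24 h as positive control. Lysis in Tris/NaCl/Triton/SDS buffer with sonication; 30 µg protein on 10% gels, transferred to PVDF, GRP78 probed, fluorescence imaging.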

Assay [12] deals with Eukaryotic translation initiation factor 2 subunit 1 (Homo sapiens) (UniProt P05198). Kind of assay: Induction of EIF2alpha phosphorylation in human A172 cells at 20 uM measured after 2 hrs by Western blot analysis. Type of assay: cell-based.
The subject of assay [13] is A 172. Kind of assay: Induction of endoplasmic reticulum stress in human A172 cells assessed as increase in GRP78 expression at 20 uM measured after 24 hrs by Western blot analysis. It is filed as functional, cell-based.
The subject of assay [14] is U-87 MG. Kind of assay: Effect on PDI expression in human U87MG cells at 20 uM measured after 24 hrs by Western blot analysis. Type of assay: functional, cell-based. The note with it: U-87MG ATCC.
Assay [15] deals with A 172. Kind of assay: Effect on PDI expression in human A172 cells at 20 uM measured after 24 hrs by Western blot analysis. Type of assay: functional, cell-based.
The test system of assay [16] is U-87 MG. Kind of assay: Effect on MMP2 expression in human U87MG cells at 10 uM measured after 24 hrs by Western blot analysis. Conditions: U-87MG ATCC. It is filed as functional, cell-based.
Assay [17] deals with Focal adhesion kinase 1 (Homo sapiens) (UniProt Q05397). Kind of assay: Effect on FAK phosphorylation in human U87MG cells at 10 uM measured after 24 hrs by Western blot analysis. It is filed as cell-based.
For assay [18], the system named is Protein disulfide-isomerase (Homo sapiens), P07237 [H256A]. Kind of assay: Inhibition of recombinant human N-terminal His-tagged PDI H256A mutant expressed in Escherichia coli BL21 (DE3) pLysS at 10 uM assessed as reduction in enzyme-mediated bovine insulin aggregation. An outline of the steps: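 Insulin reductase assay against H256A PDI: 0.4 μM enzyme preincubated with compounds at 10 μM for 1 h at 37 °C in 100 mM sodium phosphate, 2 mM EDTA, 8 μM DTT, pH 7.0. Then 500 μM DTT and 130 μM bovine insulin added; aggregation read at 620 nm at room temperature. Activity % from OD change at 0 and 80 min, relative to PDI and DTT-only controls; three experiments.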

Assay [19] concerns U-87 MG. Kind of assay: Cytotoxicity against human U87MG cells assessed as inhibition of cell proliferation at <IC50 treated for 24 hrs and measured after 10 days by colony formation assay relative to control.
Assay [20] deals with A 172. Kind of assay: Induction of morphological changes in human A172 cells at 40 uM measured after 48 hrs by Giemsa-staining based microscopic analysis. It is filed as functional, cell-based.
Assay [21] addresses T1, Protein disulfide-isomerase. Briefly: Inhibition of recombinant human N-terminal His-tagged PDI expressed in Escherichia coli BL21 (DE3) pLysS at 100 uM measured after 1 hr by ANS dye based fluorescence spectra analysis. An outline of the steps:
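ANS spectral scan: PDI incubated with 100 μM compounds or matching DMSO in TBS for 1 h at 37 °C. ANS then added and incubated 20 min at 25 °C in the dark. Fluorescence spectrum recorded with excitation 370 nm, emission 400–700 nm.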
Target sequence in this assay (P07237 18-508 limits assumed): as above

The target in assay [22] is Eukaryotic translation initiation factor 2 subunit 1 (Homo sapiens) (UniProt P05198). Briefly: Induction of EIF2alpha phosphorylation in human U87MG cells at 10 ug/ml measured after 2 hrs by Western blot analysis. It is filed as cell-based. In outline:
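U87MG cells (0.5 x 10^6 per well) exposed to tunicamycin at 10 µg/mL for 2 h. Cells lysed by sonication in Tris/NaCl/Triton X-100/SDS buffer, pH 7.4, and cleared at 13,500×g, 4 °C. Protein was measured by BCA, and 30 µg was run on 10% acrylamide gels and transferred to PVDF. Antibody signal was read by fluorescence imaging.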

Assay [23] has the same target. Briefly: Induction of EIF2alpha phosphorylation in human A172 cells at 10 ug/ml measured after 2 hrs by Western blot analysis. Type of assay: cell-based.
Assay [24] deals with U-87 MG. Kind of assay: Cytotoxicity against human U87MG cells assessed as inhibition of cell proliferation at <IC50 treated for 24 hrs, measured after 10 days by colony formation assay relative to control.
Assay [25] relates to Protein disulfide-isomerase (Homo sapiens), P07237 [H256A]. Kind of assay: Binding affinity to recombinant human N-terminal His-tagged PDI H256A mutant expressed in Escherichia coli BL21 (DE3) pLysS assessed as change in melting temperature at 100 uM by ROX dye based thermal shift assay. An outline of the steps:
as §2

In assay [26] the test system is U-87 MG. Briefly: Cytotoxicity against human U87MG cells assessed as inhibition of cell proliferation at <IC50 measured after 72 hrs by MTT assay relative to control. Type of assay: functional, U-87MG ATCC.

The structures appear in SMILES notation. Activity calls are given as the source filed them. No cut-off for these calls is given here.

Sequence of Eukaryotic translation initiation factor 2 subunit 1 (Homo sapiens) (P05198 whole entry): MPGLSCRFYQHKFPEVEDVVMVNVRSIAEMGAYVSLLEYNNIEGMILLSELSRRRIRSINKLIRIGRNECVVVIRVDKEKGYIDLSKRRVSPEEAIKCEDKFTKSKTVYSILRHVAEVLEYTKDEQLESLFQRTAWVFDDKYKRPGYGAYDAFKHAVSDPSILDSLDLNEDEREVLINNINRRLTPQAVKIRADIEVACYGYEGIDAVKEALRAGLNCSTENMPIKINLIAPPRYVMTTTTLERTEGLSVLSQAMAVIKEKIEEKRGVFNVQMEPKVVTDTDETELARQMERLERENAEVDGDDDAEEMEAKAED
Sequence of Protein disulfide-isomerase (Homo sapiens), P07237 [H256A] (P07237 whole entry H256A): as the sequence (P07237 whole entry) above, with H256A counted along it
Sequence of Focal adhesion kinase 1 (Homo sapiens) (Q05397 2-1052 limits assumed): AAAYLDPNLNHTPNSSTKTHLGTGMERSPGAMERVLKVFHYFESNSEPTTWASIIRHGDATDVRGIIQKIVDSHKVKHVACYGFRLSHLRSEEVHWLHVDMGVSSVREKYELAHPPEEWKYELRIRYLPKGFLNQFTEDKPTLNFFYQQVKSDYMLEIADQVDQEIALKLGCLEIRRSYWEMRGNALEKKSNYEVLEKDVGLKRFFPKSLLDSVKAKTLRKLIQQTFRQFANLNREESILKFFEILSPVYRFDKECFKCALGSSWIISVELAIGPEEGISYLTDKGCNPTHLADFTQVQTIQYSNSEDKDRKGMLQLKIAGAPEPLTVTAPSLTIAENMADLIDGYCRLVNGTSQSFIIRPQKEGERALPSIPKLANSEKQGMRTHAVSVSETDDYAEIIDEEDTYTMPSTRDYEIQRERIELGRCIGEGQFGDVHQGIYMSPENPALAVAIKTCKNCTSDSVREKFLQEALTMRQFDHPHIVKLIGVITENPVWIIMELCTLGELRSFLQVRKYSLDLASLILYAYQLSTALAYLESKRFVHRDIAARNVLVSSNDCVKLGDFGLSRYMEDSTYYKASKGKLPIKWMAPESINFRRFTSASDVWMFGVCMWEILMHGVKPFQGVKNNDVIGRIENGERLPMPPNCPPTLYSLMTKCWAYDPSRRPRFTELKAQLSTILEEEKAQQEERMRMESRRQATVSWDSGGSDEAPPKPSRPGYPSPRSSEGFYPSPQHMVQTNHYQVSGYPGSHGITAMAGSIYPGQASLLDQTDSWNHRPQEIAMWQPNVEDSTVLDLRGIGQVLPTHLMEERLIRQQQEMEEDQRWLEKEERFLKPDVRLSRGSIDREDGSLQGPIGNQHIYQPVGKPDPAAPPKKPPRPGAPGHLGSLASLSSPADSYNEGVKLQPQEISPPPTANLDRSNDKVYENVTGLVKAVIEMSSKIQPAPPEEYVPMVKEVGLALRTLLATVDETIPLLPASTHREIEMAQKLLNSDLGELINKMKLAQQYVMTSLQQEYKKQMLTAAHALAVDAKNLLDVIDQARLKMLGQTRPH

On to `N#Cc1cccc(/C=C/C(=O)c2ccc(S(N)(=O)=O)cc2)c1`, for which the IC50 (usually the concentration needed to halve the response being measured) in assay [1] is 6.64 µM. In [2], the CI is listed as below 1.
For `O=C(/C=C/c1ccc(-c2ccncc2)cc1)c1cccc(O)c1`, the IC50 in [1] amounted to 0.21 µM; in [3], 24.9 µM; in [4], 11.3 µM; in [5], 3.8 µM; in [7] it was 31.8 µM. For the same compound, the inhibition entry in [6] is “Dose-dependent effect”. Besides, the “Ratio IC50” value in assay [8] stood at 8.39. Besides, in [9], the ΔTm – broadly, the shift of the melting midpoint relative to a reference – came to 0.34 °C. The outcome in assay [10], in [11], in assay [12] and in assay [13] was Active. The result in assay [14], in assay [15], in assay [16] and in [17] was inactive. In addition, the inhibition entry in assay [18] was “inactive”. For the same compound, the “inhibition (INH)” value in [19] is above 50%.
For the compound `COc1ccc(C(=O)/C=C/c2cccc(C#N)c2)cc1`, the IC50 in [1] is above 500 µM. The outcome in assay [20] was inactive. Moreover, the ΔTm in [9] is -0.24 °C. The inhibition result in assay [21] was “inactive”.
With `CCCCCCCCCCCCC/C=C/C(=O)N[C@H]1[C@H](O[C@H]2O[C@H](CO)[C@@H](O)[C@H](O)[C@H]2NC(C)=O)O[C@H](C[C@@H](O)[C@H]2O[C@@H](n3ccc(=O)[nH]c3=O)[C@H](O)[C@@H]2O)[C@H](O)[C@@H]1O`, the outcome in assay [22] and in [23] was Active.
Turning to `N#Cc1cccc(/C=C/C(=O)c2ccc(O)c(F)c2)c1`, the IC50 came to 1.14 µM in assay [1], 29.1 µM in [3], 21.9 µM in [4] and 9.8 µM in assay [5]. Also, the “inhibition (INH)” value in [24] is recorded as above 50%.
Regarding `C[C@]12CC[C@@H]3c4ccc(O)cc4CC[C@H]3[C@@H]1CC[C@@H]2O`, the result in assay [25] was inactive.
Regarding `CN(C)S(=O)(=O)c1ccc(C(=O)/C=C/c2cccc(C#N)c2)cc1`, the IC50 in assay [1] was found to be 6.23 µM. In addition, in [2], the CI is below 1.
For the compound `CCN(CC)S(=O)(=O)c1ccc(C(=O)/C=C/c2cccc(C#N)c2)cc1`, the IC50 in assay [1] is 1.23 µM; in assay [3], 17.7 µM; in [4] it was 26.4 µM; in assay [5] it was 19.9 µM. In addition, in assay [26], the “inhibition (INH)” value is on record as above 50%. In assay [2], the CI is listed as below 1.
`N#Cc1cccc(/C=C/C(=O)c2ccc(F)c(O)c2)c1`: the IC50 in assay [1] was found to be 1.15 µM; in assay [3], 22.9 µM; in assay [4] it was 16.8 µM; in assay [5], 10.6 µM. Further, the “inhibition (INH)” value in assay [24] was above 50%.
